# Measurements taken from ChEMBL document CHEMBL4811266 (Bioorg Med Chem Lett, 2021).
# Numbered stars: 1 amine (or outer) side, 2 acyl side, 3 side chain; on linkers, the order of the positions; unused ones are H or OH. Square brackets hold non-standard residues; d marks the D form. Peptide text beside a SMILES is read from it. X1 = O=C([C@@H]1Cc2cc(O)ccc2CN1[*:1])[*:2]; Tic(7-OH) = O=C(O)[C@@H]1Cc2ccc(O)cc2CN1
# Legend:
# [1] = biological target: T1, Type-2 angiotensin II receptor (Homo sapiens, UniProt P50052); experiment: Displacement of [125-I]-[Sar1, Ile8] from recombinant human AT2R transfected in human HEK293 cells incubated for 2 hrs by liquid scintillation counter analysis; format: cell-based
# T1 sequence (P50052 whole entry): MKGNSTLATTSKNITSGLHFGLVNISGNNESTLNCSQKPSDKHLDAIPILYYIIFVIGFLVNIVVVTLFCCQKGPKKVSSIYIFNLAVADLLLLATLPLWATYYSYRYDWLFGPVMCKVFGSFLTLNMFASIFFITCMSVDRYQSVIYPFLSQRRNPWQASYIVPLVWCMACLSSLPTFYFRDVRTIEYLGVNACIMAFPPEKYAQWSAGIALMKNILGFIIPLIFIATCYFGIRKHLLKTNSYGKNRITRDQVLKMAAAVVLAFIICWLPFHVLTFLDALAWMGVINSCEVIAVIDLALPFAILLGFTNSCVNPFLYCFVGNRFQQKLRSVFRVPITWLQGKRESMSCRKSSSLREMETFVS
# [2] = biological target: T2, Type-1 angiotensin II receptor (Homo sapiens, UniProt P30556); experiment: Displacement of [125-I]-[Sar1, Ile8] from recombinant human AT1R transfected in human HEK293 cells incubated for 2 hrs by liquid scintillation counter analysis; format: cell-based
# T2 sequence (P30556 whole entry): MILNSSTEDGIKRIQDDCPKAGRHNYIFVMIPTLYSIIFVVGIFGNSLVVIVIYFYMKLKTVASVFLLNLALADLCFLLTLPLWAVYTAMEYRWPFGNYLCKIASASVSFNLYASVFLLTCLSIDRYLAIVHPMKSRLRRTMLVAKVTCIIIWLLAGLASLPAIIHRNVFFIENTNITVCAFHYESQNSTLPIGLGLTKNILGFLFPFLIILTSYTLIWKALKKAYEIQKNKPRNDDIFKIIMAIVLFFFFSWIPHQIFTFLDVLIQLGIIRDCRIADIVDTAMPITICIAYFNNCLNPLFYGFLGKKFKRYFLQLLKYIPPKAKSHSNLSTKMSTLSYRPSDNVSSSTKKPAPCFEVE
# [3] = Stability of compound in human plasma assessed as parent compound remaining incubated for 24 hrs by LC-MS/MS analysis; format: ADME, cell-free; settings: read-out: Stabilty
# Procedure, shortened: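 Peptides were incubated in human plasma and sampled at different time intervals up to 24 h. Remaining concentration was monitored by LC-MS using selected abundant transitions and expressed relative to the initial concentration.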
# [4] = organism: Homo sapiens; experiment: Selectivity index, ratio of IC50 for displacement of [125-I]-[Sar1, Ile8] from recombinant human AT1R transfected in human HEK293 cells to IC50 for displacement of [125-I]-[Sar1, Ile8] from recombinant human AT2R transfected in human HEK293 cells
Compound,IC50 [1] [nM],IC50 [2] [nM],remaining at 24 h [3] [%],Ratio IC50 [4]
CC[C@H](C)[C@H](NC(=O)[C@H](Cc1ccc(O)cc1)NC(=O)[C@@H](NC(=O)[C@H](CCCNC(=N)N)NC(=O)[C@@H](N)CC(=O)O)C(C)C)C(=O)N[C@H]1Cc2c([nH]c3ccccc23)CN(CC(=O)N[C@@H](Cc2ccccc2)C(=O)O)C1=O,45.7,> 10000,> 50,> 219
CC[C@H](C)[C@H](NC(=O)[C@H](Cc1ccc(O)cc1)NC(=O)[C@@H](NC(=O)[C@@H](N)CCCNC(=N)N)C(C)C)C(=O)N[C@H]1Cc2c([nH]c3ccccc23)CN(CC(=O)N[C@@H](Cc2ccccc2)C(=O)O)C1=O,107,> 10000,70,> 94
CC[C@H](C)[C@H](NC(=O)[C@H](Cc1ccc(O)cc1)NC(=O)[C@@H](NC(=O)[C@H](CCCNC(=N)N)NC(=O)[C@@H](N)CC(=O)O)C(C)C)C(=O)N1Cc2cc(O)ccc2C[C@H]1C(=O)N1CCC[C@H]1C(=O)N[C@@H](Cc1ccccc1)C(=O)O (H-DRVYI[Tic(7-OH)]PF-OH),89.2,> 10000,> 90,> 112
CC[C@H](C)[C@H](NC(=O)[C@H](Cc1ccc(O)cc1)NC(=O)[C@@H](NC(=O)[C@H](CCCNC(=N)N)NC(=O)[C@@H](N)CC(=O)O)C(C)C)C(=O)N1Cc2ccc(O)cc2C[C@H]1C(=O)N1CCC[C@H]1C(=O)N[C@@H](Cc1ccccc1)C(=O)O (H-DRVYI[X1]PF-OH),59.3,174,> 50,2.9
CC[C@H](C)[C@H](NC(=O)[C@H](Cc1ccc(O)cc1)NC(=O)[C@@H](NC(=O)[C@@H](N)CCCNC(=N)N)C(C)C)C(=O)N1Cc2cc(O)ccc2C[C@H]1C(=O)N1CCC[C@H]1C(=O)N[C@@H](Cc1ccccc1)C(=O)O (H-RVYI[Tic(7-OH)]PF-OH),119,134,> 70,1.1
CC[C@H](C)[C@H](NC(=O)[C@H](Cc1ccc(O)cc1)NC(=O)[C@@H](NC(=O)[C@@H](N)CCCNC(=N)N)C(C)C)C(=O)N1Cc2ccc(O)cc2C[C@H]1C(=O)N1CCC[C@H]1C(=O)N[C@@H](Cc1ccccc1)C(=O)O (H-RVYI[X1]PF-OH),315,2010,> 50,6.4
H-DRVYIYPF-OH,,72600,> 50,18000
